# Screening data: PubChem, several laboratories
# This excerpt belongs to a sample that is enriched for hits.
# Redox H2O2 prof: compounds producing H2O2 with reducing agent – biochemical, NIH compound library profiling, artefact control for MLSCN library redox annotation, primary screen | DTT-dependent redox cycling H2O2, phenol red/HRP absorbance; 100% = 100 µM peroxide control, 0% = buffer | activation, % at 10 µM | 200,000 tested, 0.03% active | AID 878, 2007;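 active = activation of at least 50% relative to the plate's high and low controls in the primary single-dose screen; inactive = activation below 50%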;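 also: compound incubated with DTT at 0.8 mM final as the reducing agent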
# MPTP block: mitochondrial permeability transition pore inhibitors, primary screen, biochemical, isolated mouse mitochondria, absorbance | inhibition, % at 10 µM | Ca2+ swelling absorbance, 30 min | 360,000 tested, 1.4% active;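 active = inhibition of 50% or more, scaled per plate between neutral and stimulator controls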;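 also: 0% = DMSO wells given calcium and 100% = 1 mM EGTA wells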
# L major viab: Leishmania major promastigote growth inhibition, primary screen; Leishmania major promastigotes, resazurin fluorescence viability; 200,000 tested, 9% active; inhibition, % at 10 µM; in the data active = inhibition above about 50%;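 also: promastigotes grown with compound for 44 hours at 28 °C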
# Lipid droplet: inhibitors of hepatocyte lipid droplet formation, primary screen, imaging, high-throughput imaging, BODIPY stain | AML12 mouse hepatocytes, oleate lipid droplets | inhibition, % at 6.5 µM | 240,000 tested, 0.4% active;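 active = lipid droplet intensity inhibited by at least 50%, with more than 500 cells counted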
#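 Assay system: AML12 hepatocytes (mouse) / Also added: 100 µM oleic acid challenge / Times: overnight treatment with compound plus oleate / Detection: high-content imaging of BODIPY-stained droplets and DAPI nuclei / Evaluation: % inhibition of lipid droplet signal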
# T cruzi inh: inhibitors of intracellular T. cruzi growth, primary screen, luminescence, NIH3T3 host cells; T. cruzi beta-gal in NIH3T3, 90 h; inhibition, % (no concentration beside the values); 300,000 tested, 1.4% active; AID 1885, 2009;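 active = mean inhibition across valid replicates above about 55%, limit read from the data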;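 also: signal also drops with host cell toxicity which is not excluded here; 0% = plate median of DMSO wells and 100% = zero luminescence signal; higher percent means less beta-gal luminescence so fewer parasites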
#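 Read-out: Parasite load inhibition, % | Test system: Mouse NIH/3T3 fibroblasts infected with β-gal-expressing T. cruzi Tulahuen C4 | Amount: 5,000 cells/well | Medium: DMEM, 2% fetal bovine serum | Signal: GalScreen β-gal luminescence, detergent lysis, 60 min | Timing: 3 h attach, ≥90 h co-culture | Also added: Tulahuen C4 trypomastigotes, 5000/well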
# MPTP counter: fluorescence retest of MPTP screen hits in isolated mitochondria, single concentration; shares compounds with MPTP block; membrane potential, Rhodamine 123 fluorescence; inhibition, % at 10 µM; 5,000 tested, 78% active; in the data active = inhibition above about 22%;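 also: 0% = DMSO vehicle and 100% = positive control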
# * hit, by the source's call; . = not tested or not shown.
SMILES,Redox H2O2 prof,MPTP block,L major viab,Lipid droplet,T cruzi inh,MPTP counter
COc1ccc(NC(=O)c2ccc3c(c2)C(=O)N(Cc2ccncc2)C3=O)cc1S(N)(=O)=O,.,-1,.,.,.,.
N#CC1=C(N)SC(N)=C(C#N)C1CCc1ccccc1,1,96*,-6,5,-20,67*
Cc1ccc(Cn2ncc3c(N4CCOCC4)ncnc32)cc1,0,0,-5,.,.,.
CC(C)SCc1cc(N2CCCC2)nc(-c2ccccc2)n1,-1,1,16,-26,31,.
CCOC(=O)c1cn[nH]c1NC(=S)Nc1ccc(Cl)cc1,.,66*,.,-19,-2,65*
Fc1ccc(/C=N/NC(=S)Nc2ccc(Cl)cc2Cl)cc1,.,7,.,-6,14,.
O=C(c1ccccc1)c1ccc(OCC(O)CN2CCN(S(=O)(=O)N3CCCCC3)CC2)cc1 (stereo not drawn),0,2,35,4,12,.
O=C(CCS(=O)(=O)c1ccc(F)cc1)Nc1nc(-c2ccncc2)cs1,.,-2,.,-10,-19,.
C#CCOc1ccc(/C=C2\SC(=S)N(Cc3cccnc3)C2=O)cc1,0,3,1,-14,29,.
CCCCCCOc1ccc(/C(C)=N/NC2=NCCN2)cc1,.,94*,.,3,51,-2
CC(=O)N1c2ccc(S(=O)(=O)NCC3CCC(C(=O)NC4CCCCC4)CC3)cc2CC1C (stereo not drawn),.,-1,.,-6,23,.
O=C(Nc1ccc(C(=O)Nc2ccccc2Cl)cc1)c1cccnc1,.,0,.,6,.,.
O=C1c2ccccc2C(=O)c2c1cccc2-n1nnc2ccccc21,.,2,.,0,0,.
CC(NC(=S)Nc1ccc(S(=O)(=O)N2CCOCC2)cc1)C1CC2CCC1C2 (stereo not drawn),0,93*,63*,-12,3,92*
COc1cc(CNCc2cccs2)ccc1OCC(N)=O,-5,-1,-3,.,-2,.
O=[N+]([O-])c1ccc2nc(SCc3ccccc3Cl)sc2c1,-5,98*,0,.,3,68*
CC(C)(C)c1nnc(NC(=O)Nc2ccc(Cl)cc2)s1,.,58*,.,11,13,86*
CCOc1ccccc1OCCCCCc1c(C)n[nH]c1C,-1,81*,9,.,-13,47*
Cc1cc(NCC2CCCO2)n2c(nc3ccccc32)c1C#N (stereo not drawn),0,-1,13,21,8,.
Cc1ccc(OCCCCNC2CCCC(C)C2C)c(C)c1 (stereo not drawn),0,60*,90*,-4,57*,-1
O=C(NC1CCCC1)C(c1cccnc1)N(CCc1ccccc1)C(=O)c1ccco1 (stereo not drawn),0,-1,13,-7,5,.
CCCC(=O)N1CCN(c2ccc(NC(=S)NC(=O)c3cccc(C)c3)cc2)CC1,0,77*,27,-12,-1,56*
CC(C)(C)c1ccc(-c2cn(-c3ccc(Br)cc3)c3[n+]2CCCS3)cc1,0,53*,100*,1,39,99*
Cc1ccc2c(CN3CCN(c4ccccc4)CC3)cc(=O)oc2c1,.,0,.,.,.,.
O=C(Nc1cccc(F)c1)Nc1cccc(Cl)c1,.,88*,.,-3,30,80*
SMILES,Redox H2O2 prof,MPTP block,L major viab,Lipid droplet,T cruzi inh,MPTP counter
O=C(NCC(c1ccco1)N1CCN(c2ccccc2F)CC1)C1CCCCC1 (stereo not drawn),.,0,.,.,15,.
CC(C)N1C(=O)c2ccccc2NC(=O)C1C(=O)NCc1cccc(C(F)(F)F)c1 (stereo not drawn),.,9,.,.,.,.
COc1ccc(N(CC(=O)NN=C2CCN(C)CC2)S(=O)(=O)c2ccc(NC(C)=O)cc2)cc1,.,-1,.,-2,0,.
N#C/C(=C\c1cc(Cl)cc(Cl)c1O)C(=O)NC1CCCCC1,2,61*,1,.,-2,68*
CCOc1ccc(Br)cc1/C(C)=N\NC1=NCCN1,0,108*,95*,-33,1,67*
O=C(O)CN(C1CCCCC1)S(=O)(=O)c1ccc(F)cc1,-1,0,-3,14,-14,.
CCOC(=O)c1[nH]c(C)c(CC(C)C)c1C,-1,0,8,-12,-1,.
Cc1cccc(Nc2nc(NCc3ccco3)c3ccccc3n2)c1,1,91*,100*,-19,52,90*
CCN1/C(=C/C=C/c2sc3ccccc3[n+]2CC)Sc2ccccc21,.,136*,.,.,49,84*
CC(C)NC(=S)N/N=C/c1cc(Br)ccc1O,1,93*,48,-8,-21,61*
Cc1cccc(NC(=O)c2c(O)c3ccccc3n(C)c2=O)c1,.,4,.,-5,-8,.
Cc1ccc(OCC(=O)Nc2ccncc2)c(C)c1,.,73*,.,.,-4,48*
Cc1cccc(C=CC(=O)c2ccccc2)c1,.,-2,.,.,.,.
O=C(Nc1cccc(Cl)c1)Nc1cccc(Cl)c1,0,102*,-3,2,34,88*
Cc1ccc(SCCNC(=S)Nc2ccccc2)cc1,0,6,8,-1,-8,.
Cc1onc(-c2ccccc2)c1CNC(=O)Nc1cccc(Cl)c1,.,78*,.,-3,13,85*
O=C(O)Cc1cn(Cc2ccc(F)cc2)c2ccccc12,0,0,-11,-12,1,.
COc1ccccc1NC(=S)NC1CCCC1,.,-1,.,.,-22,.
O=C(CSc1nc2nc(-c3cccs3)cc(C(F)(F)F)c2c(=O)[nH]1)Nc1c(F)c(F)c(F)c(F)c1F,0,55*,-9,-4,-8,70*
Cc1ccc(N/N=C(\C#N)C(=O)c2ccsc2)cc1,.,52*,.,-8,-10,72*
Cc1ccc(C2(c3noc(CN4CCC(c5ccncc5)CC4)n3)CCCC2)cc1,-1,69*,51*,-11,49,46*
CC(C)OC(=O)c1ccc(NC(=O)CSc2nc3ncccc3[nH]2)cc1,0,71*,5,-1,-5,47*
COc1ccc(NC(=S)N(CCCN2CCOCC2)C(C)c2cc3cccc(OC)c3o2)cc1 (stereo not drawn),0,1,6,8,12,.
COc1cccc(NC(=O)Nc2nc(SC)ns2)c1,.,69*,.,-30,-14,81*
